Rows were chosen to be rich in hits. Some 3.4% of all compounds tested hit in one or more screens of this group.
M1 ag = human M1 muscarinic receptor agonism. P11229. CHO-K1 hM1, Fluo-8 calcium fluorescence, agonist mode; 0% DMSO, 100% acetylcholine EC100. activation, % at 3 µM. 360,000 compounds, 0.33% hits. AID 588814;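 active means activation above the run's mean compound activation plus 3 SD, cut at about 16% in these data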;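 further: peak over basal fluorescence ratio within a 140 s kinetic read after compound addition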
M1 PAM = positive allosteric modulators of human M1 muscarinic receptor | P11229 | CHO-K1 hM1, Fluo-8 calcium fluorescence, ACh EC20; 0% = ACh EC20, 100% = maximal ACh | activation, % at 3 µM | 360,000 compounds, 0.088% hits; in the data active means activation above about 19%, passing the limit was not always enough
M1 antag = antagonists of human M1 muscarinic receptor | P11229 | CHO-K1 hM1, Fluo-8 calcium fluorescence, ACh EC80 antagonist | inhibition, % at 3 µM | 360,000 compounds, 1.3% hits | AID 588852;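 active means percent inhibition above its own plate's cutoff, namely the mean of that plate's compound wells plus 3 SD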;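 further: peak over basal fluorescence ratio during 140 s after agonist addition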
TAAR1 agonist = agonists of human TAAR1; Q96RJ0; CHO RD-HGA16 TAAR1, Fluo-8 calcium fluorescence; vehicle wells 0%, saturating PEA agonist 100%; AID 624467; 360,000 compounds, 0.99% hits; activation, % at 3 µM;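 active means activation above the mean activation of all test compounds in the run plus 3 SD, cut at about 38% in these data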
Target sequence (Q96RJ0 whole entry, looked up): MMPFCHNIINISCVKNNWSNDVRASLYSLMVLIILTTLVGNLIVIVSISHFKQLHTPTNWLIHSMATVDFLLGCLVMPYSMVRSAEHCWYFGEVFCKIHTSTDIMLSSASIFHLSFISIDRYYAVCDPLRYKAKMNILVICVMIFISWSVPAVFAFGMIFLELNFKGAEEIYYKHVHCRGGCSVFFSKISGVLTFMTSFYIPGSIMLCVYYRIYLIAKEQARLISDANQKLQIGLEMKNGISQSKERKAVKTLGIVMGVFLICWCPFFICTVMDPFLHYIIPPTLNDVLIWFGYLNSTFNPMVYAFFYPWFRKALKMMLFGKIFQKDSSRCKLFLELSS
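System: CHO-derived RD-HGA16 cells with stable Gα16 and human TAAR1 / Times: 17-24 h plating, Fluo-8 75 min 37 °C, 30 min RT / Technique: calcium-sensitive Fluo-8 signal, excitation 470-495, emission 515-575 nm / Measure: % activation relative to PEA EC100 response / Benchmarks: DMSO and PEA EC100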
TAAR1 antagonist = human TAAR1 antagonism | Q96RJ0 | inhibition, % at 3 µM | 360,000 compounds, 1.5% hits | CHO RD-HGA16 TAAR1, Fluo-8 calcium fluorescence, antagonist;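 active means inhibition above a per-plate cutoff, the mean inhibition of test compounds on that plate plus 3 SD, cut at about 49% in these data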
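Test system – hTAAR1-expressing CHO RD-HGA16 cells, Gα16-coupled · Reagent – β-PEA at EC80 concentration, post-compound challenge · Compound dosing – 3 µM, single point · Timing – 140 s kinetic read after compound, 140 s after agonist · Detection – Fluo-8 intracellular calcium dye fluorescence, real-time kinetic reads · Control set – DMSO and EC80 PEA controls · Repeats – n of 1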
Of the large screens only hits and unclear results are named; the others gave an inactive call; ! = not confirmed by another sample.

O=[N+]([O-])c1cccc(COc2ccc(CN3CCOCC3)cc2)c1	M1 antag 49
COc1ccc(NS(=O)(=O)c2cccc(C(=O)NCC(c3ccco3)N3CCCCC3)c2)cc1 (stereo unspecified)	none
CC(=O)Nc1cccc(NC(=O)c2cccc(OCc3ccccc3)c2)c1	none
Cc1ccc(/C=N/NC(=O)c2nnn(-c3nonc3N)c2C(C)C)o1	TAAR1 agonist 38
Cc1cccc(CN2CCN(C3CN(Cc4cn(Cc5ccc(C(F)(F)F)cc5)nn4)S(=O)(=O)C3)CC2)c1 (stereo unspecified)	none (no result: M1 ag, M1 PAM, M1 antag)
CC1(C)N=C(N)N=C(N)N1c1ccc(Oc2ccc(Cl)cc2)c(Cl)c1	M1 antag 54.9
O=C(N/C(=C\c1ccc(Br)cc1)C(=O)N1CCOCC1)c1ccco1	none
CCNC(=O)C1CCCN(C(=O)c2ccc3c(c2)OCO3)CC1 (stereo unspecified)	none
CCOc1ccc(NC(C(=O)Nc2cccc(C(C)=O)c2)c2ccccc2)cc1 (stereo unspecified)	none
Cc1cccc(NC(=O)c2ccc(N(C)C3CCCCC3)c([N+](=O)[O-])c2)n1	TAAR1 antagonist 63
CC1CCC2C(=O)N(c3ccc(NC4CCN(Cc5ccccc5)CC4)c([N+](=O)[O-])c3)C(=O)C2C1 (stereo unspecified)	M1 antag 80
CCc1nc2ccc(C(=O)Nc3ccc(NC(C)=O)cc3)cn2c1N(C)CCCc1ccccc1	M1 antag 47
C(#Cc1ccccc1)C[N+]1(CC#Cc2ccccc2)CCCCC1	M1 antag 60
O=C(N/N=C/c1ccc(F)cc1)c1cccc(NC(=O)c2ccccc2Cl)c1	TAAR1 antagonist 54.2
O=C(N/N=C/c1ccncc1)c1cccc(NC(=O)c2ccccc2Cl)c1	TAAR1 antagonist 50.0
CN(C(=O)Cn1c(Cl)nc2c1c(=O)n(C)c(=O)n2C)C1CCS(=O)(=O)C1 (stereo unspecified)	M1 antag 23
COc1ccccc1NC(=O)c1cc(-c2cc(OC)c(OC)c(OC)c2)nc2ccccc12	none
CCCCOc1ccc(-c2csc(N)n2)cc1[N+](=O)[O-]	none
Cc1ccc(C(C)C)c(OCCCN2CCc3ccccc3C2)c1	none
O=C(CCc1c[nH]c2ccccc12)Nc1ccc(Nc2cccnc2)cc1	none (no result: M1 ag, M1 PAM, M1 antag)
CCN(CC)S(=O)(=O)c1ccc(C(=O)NCc2ccc3c(c2)cc(C)n3C)cc1	M1 antag 57
c1csc(CNCc2ccncc2)c1	none
C[N+](C)(C)CCCCCCC(=O)/C=N/O	M1 ag 36.1
COc1ccc(-c2coc3c(C(=O)NCC4CCOCC4)cccc23)c(C)c1	none
CCOC(=O)c1ccc(NC(=S)NCCc2ccccc2)cc1	TAAR1 agonist 39
CCOC(=O)Cc1ccc(Nc2nc(NCc3ccccc3)nc3ccsc23)cc1	TAAR1 antagonist 72
CC1(C(=O)NCc2ccccc2)Oc2ccccc2NC1=O (stereo unspecified)	none
O=C(Nc1ccc(NC(=O)C2CC2)cn1)c1ccccc1	none
COc1ccc(C(C(=O)NCc2ccccc2)N(Cc2ccco2)C(=O)c2cnccn2)cc1 (stereo unspecified)	TAAR1 antagonist 53.4
O=C(Cc1cnn(-c2ccccc2)c1)c1ccc(O)c(O)c1O	none
Cn1nc(C(C)(C)C)cc1NC(=O)C1(C)CCN1C(=O)c1ccccc1CCc1ccccc1 (stereo unspecified)	none
COc1ccccc1CNc1nc(NCc2ccccc2OC)c2sccc2n1	M1 antag 31
CCOc1ccc(CCNC(=O)c2cc3c(C)nccc3[nH]c2=O)cc1OCC	TAAR1 antagonist 51
C[C@@H]1CN([C@@H](C)CO)C(=O)c2cc(Br)cnc2O[C@@H]1CN(C)C(=O)c1ccc(F)cc1	none (no result: M1 ag, M1 PAM, M1 antag)
Cc1cccc(C)c1NC(=O)C(c1ccc(C#N)cc1)n1c(=O)c(-c2ccccc2)nc2ccccc21 (stereo unspecified)	none (no result: M1 ag, M1 PAM, M1 antag)
COc1ccc(CNC(=O)Nc2nc(C(N)Cc3ccc(C(F)(F)F)cc3)cs2)cc1 (stereo unspecified)	TAAR1 agonist 43.9, TAAR1 antagonist 48.9
CCCCCn1c2c(c(=N)c3ccccc31)CCC2	none
O=c1c2ccccc2oc2cc(OCc3cccc(F)c3)cc(O)c12	none
Cc1ccc(-c2c[n+]3c(n2-c2ccccc2)SCC3)cc1	M1 antag 54.3
CCc1ccccc1N1CC(C(=O)Nc2nccs2)CC1=O (stereo unspecified)	none
Fc1ccc(-n2cc(-c3ccccc3)c3c(NN4CCOCC4)ncnc32)cc1	none
Cc1c(C(=O)NCc2cccc([N+](=O)[O-])c2)sc(=O)n1Cc1ccc(F)cc1	M1 antag 39.2
Cc1ccc(Cl)cc1N1CCN(C(=O)c2cc3c(=O)[nH]c4ccccc4c3n2C)CC1	TAAR1 antagonist 51
COc1ccccc1NC(=S)N1CCC(c2nc3ccccc3o2)CC1	none
COc1ccc(C2/C=C\CN(S(=O)(=O)c3cccc4cccnc34)CC(=O)N2Cc2ccc(F)cc2)cc1 (stereo unspecified)	TAAR1 antagonist 50
COc1ccc(C(O)c2nc(-c3cc4ccccc4o3)cs2)cc1 (stereo unspecified)	TAAR1 antagonist 49
Cc1ccc(Cc2c(C)nc3nc(SCC(=O)NCCCN4CCCCC4)nn3c2C)cc1	M1 antag 26.4
CC1CNCCN1S(=O)(=O)c1cccc2cnccc12 (stereo unspecified)	M1 ag 42!
Cc1cccc(N2CCN(C3C(=O)Nc4ccccc4-n4nnnc43)CC2)c1C (stereo unspecified)	none (no result: M1 ag, M1 PAM, M1 antag)
O=C(NCCc1nccs1)C1CCC(=O)N(Cc2cccc(C(F)(F)F)c2)C1 (stereo unspecified)	none
O=C(C(=O)N1CCC(Cc2ccccc2)CC1)c1ccccc1	none (no result: M1 ag, M1 PAM, M1 antag)
CN1C(=O)[C@H]2[C@@H](c3ccc(C(F)(F)F)cc3)N[C@]3(CCCN(Cc4ccc(Br)cc4)C3=O)[C@H]2C1=O	none
Cc1cc2cc(CNC(=O)c3ccc(S(=O)(=O)N4CCCCC4)cc3)ccc2n1C	none
Cc1ccccc1OCc1nnc(SCC(=O)Nc2ccc3c(c2)oc2ccccc23)n1C	none
C[C@H](CO)N1C[C@H](C)[C@@H](CN(C)C(=O)Nc2ccc(C(F)(F)F)cc2)OCc2cn(nn2)CCCC1=O	none (no result: M1 ag, M1 PAM, M1 antag)
CCCCn1nnnc1C(c1cc2ccccc2o1)N1CCN(C/C=C/c2ccccc2)CC1 (stereo unspecified)	M1 antag 56
CC(=O)C1=C(C)NC(=S)NC1c1ccccc1 (stereo unspecified)	none (no result: M1 ag, M1 PAM, M1 antag)
CCCCOc1ccc(C2=CSC3=NCCN23)cc1[N+](=O)[O-]	M1 antag 59
COc1cccc(NC(=O)c2ccc(CN3CCN(c4ccccc4)CC3)cc2)c1	M1 antag 20.5
CC1CCN(C(=O)c2ccc(NS(=O)(=O)c3ccccc3)cc2)CC1	none

Screening data deposited in PubChem BioAssay by The Scripps Research Institute Molecular Screening Center.
